According to ChEMBL document CHEMBL4052594, “Discovery of Pyrrolidine-Containing GPR40 Agonists: Stereochemistry Effects a Change in Binding Mode” (J Med Chem, 2017):
Activity calls are given as the source filed them. The rule behind the calls is not given here.

Columns and labels:
[1] = target: T1, Nuclear receptor subfamily 1 group I member 2 (Homo sapiens, UniProt O75469); experiment: Antagonist activity at PXR (unknown origin); format: ADME
T1 sequence (O75469 whole entry): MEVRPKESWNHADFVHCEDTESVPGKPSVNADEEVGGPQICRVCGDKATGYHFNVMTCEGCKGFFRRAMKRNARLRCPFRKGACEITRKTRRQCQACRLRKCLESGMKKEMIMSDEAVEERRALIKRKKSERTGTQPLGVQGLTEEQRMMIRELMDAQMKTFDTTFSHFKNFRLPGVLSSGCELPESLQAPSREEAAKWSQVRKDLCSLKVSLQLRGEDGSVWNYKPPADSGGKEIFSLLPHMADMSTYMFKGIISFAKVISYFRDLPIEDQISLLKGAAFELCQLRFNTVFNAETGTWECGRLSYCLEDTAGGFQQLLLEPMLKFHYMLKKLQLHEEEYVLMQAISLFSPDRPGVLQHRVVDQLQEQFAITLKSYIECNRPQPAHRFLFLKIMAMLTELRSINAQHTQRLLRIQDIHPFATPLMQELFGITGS

[2] = target: T2, Free fatty acid receptor 1 (Homo sapiens, UniProt O14842); experiment: Agonist activity at human GPR40 expressed in CHO-A12 cells assessed as increase in intracellular calcium flux measured for 100 secs by FLIPR assay; format: functional, cell-based
[3] = target: Free fatty acid receptor 1 (Mus musculus) (UniProt Q76JU9); experiment: Intrinsic activity at mouse GPR40 expressed in CHO-A12 cells assessed as increase in intracellular calcium flux at 8.3 uM measured for 100 secs by FLIPR assay […]; format: functional, cell-based
[4] = target: Free fatty acid receptor 1 (Mus musculus, UniProt Q76JU9); experiment: Agonist activity at mouse GPR40 expressed in CHO-A12 cells assessed as increase in intracellular calcium flux measured for 100 secs by FLIPR assay; format: functional, cell-based
[5] = Antagonist activity at sodium channel (unknown origin); details: human
[6] = target: T2, Free fatty acid receptor 1; experiment: Agonist activity at human GPR40 inducibly expressed in HEK293 cells assessed as increase in intracellular calcium flux measured for 100 secs by FLIPR assay; format: functional, cell-based
[7] = target: Free fatty acid receptor 1 (Mus musculus) (UniProt Q76JU9); experiment: Agonist activity at mouse GPR40 inducibly expressed in HEK293 cells assessed as increase in intracellular calcium flux measured for 100 secs by FLIPR assay; format: functional, cell-based
[8] = target: T2, Free fatty acid receptor 1; experiment: Binding affinity to human GPR40 expressed in HEK293 cell membranes after 1 hr by radioligand displacement based scintillation counting method
Outline: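 Binding of human GPR40 measured as Ki against a radioligand. Mean of at least two runs. Displacement of the label appears as a negative slope and potentiation as a positive one.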

[9] = Cmax in C57BL/6J mouse at 10 mg/kg, po; format: ADME, organism-based; design: dose 10 mg/kg, route oral; details: in vivo
[10] = target: T2, Free fatty acid receptor 1; experiment: Agonist activity at human GPR40 transfected in HEK293 cells assessed as induction of cAMP accumulation incubated for 30 to 45 mins by HTRF assay; format: functional, cell-based
[11] = target: T2, Free fatty acid receptor 1; experiment: Intrinsic activity at human GPR40 transfected in HEK293 cells assessed as induction of cAMP accumulation at 16.7 uM incubated for 30 to 45 mins by HTRF assay relative to […]; format: functional, cell-based
[12] = AUC (0 to 4 hrs) in C57BL/6J mouse at 10 mg/kg, po; format: ADME, organism-based; design: time < 4 hr, dose 10 mg/kg, route oral; details: in vivo
[13] = target: T2, Free fatty acid receptor 1; experiment: Partial agonist activity at human GPR40 inducibly expressed in HEK293 cells assessed as increase in intracellular calcium flux measured for 100 secs by FLIPR assay; format: functional, cell-based
Mus musculus = experiment: Antidiabetic activity in C57BL/6J mouse assessed as reduction of plasma glucose excursion at 10 to 100 mg/kg, po pretreated for 1 hr followed by glucose challenge measured up to 120 mins by iGTT; format: functional, organism-based
[14] = target: Free fatty acid receptor 1 (Mus musculus) (UniProt Q76JU9); experiment: Agonist activity at GPR40 in mouse STC1 cells assessed as induction of GLP-1 secretion measured after 1 hr by HTRF assay; format: cell-based

T2 sequence (O14842 whole entry): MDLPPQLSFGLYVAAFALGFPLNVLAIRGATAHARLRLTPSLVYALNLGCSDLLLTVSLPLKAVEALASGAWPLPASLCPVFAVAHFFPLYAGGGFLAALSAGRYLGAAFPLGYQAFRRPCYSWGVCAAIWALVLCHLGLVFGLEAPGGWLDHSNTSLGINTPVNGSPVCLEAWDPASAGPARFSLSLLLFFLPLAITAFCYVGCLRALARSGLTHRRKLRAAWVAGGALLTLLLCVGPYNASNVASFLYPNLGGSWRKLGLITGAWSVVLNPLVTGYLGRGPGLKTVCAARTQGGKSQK
Sequence of Free fatty acid receptor 1 (Mus musculus) (Q76JU9 whole entry): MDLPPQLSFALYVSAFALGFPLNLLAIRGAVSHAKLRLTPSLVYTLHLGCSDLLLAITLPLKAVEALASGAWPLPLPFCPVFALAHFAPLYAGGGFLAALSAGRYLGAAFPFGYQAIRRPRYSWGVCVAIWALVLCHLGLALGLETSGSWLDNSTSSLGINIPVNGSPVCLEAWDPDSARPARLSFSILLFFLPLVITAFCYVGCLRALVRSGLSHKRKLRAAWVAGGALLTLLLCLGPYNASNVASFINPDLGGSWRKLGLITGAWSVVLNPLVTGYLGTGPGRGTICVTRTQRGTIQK
Sequence of Free fatty acid receptor 1 (Mus musculus, UniProt Q76JU9) (Q76JU9 whole entry): as above

Compound	inhibition (INH) [1]	EC50 [2] [nM]	Intrinsic activity [3] [%]	EC50 [4] [nM]	inhibition (INH) [5]	Activity [6]	Activity [7]	Ki [8] [nM]	Cmax [9] [µM]	EC50 [10] [nM]	Intrinsic activity [11] [%]	AUC(0-t) at 4 h [12] [µM·h]	Activity [13]	Activity (Mus musculus)	Activity [14]
Cc1ccccc1COc1ccc(N2CCC[C@H]2CC(=O)O)cc1	Active	190	41 to 73	3400	Active										
COc1ccc(F)c(-c2ccc(Cc3ccc(N4CC(C(F)(F)F)CC4CC(=O)O)cc3)c(C)c2)c1 (mixture of isomers)						Active	Active								
Cc1ccccc1Oc1ccc(N2C[C@@H](C(F)(F)F)C[C@H]2CC(=O)O)cc1		73	84	330				35 to 39	4.7	> 20000	5	7	Active	inactive	inactive
